High-throughput results from PubChem.
A selection: hits, their analogues and other compounds. The true share with any hit is near 0.64%.
PMI act hi M6P = PMI (human) activation, high substrate | P34949 | coupled PMI enzyme assay, resazurin fluorescence, 20 min; active compounds read high; 1 = untreated enzyme, 0 = substrate-free blank | activation factor at 20 µM | 0.34% of 190,000 active;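 active means activation factor of 2 or more at 20 µM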
Target sequence (P34949 whole entry, looked up): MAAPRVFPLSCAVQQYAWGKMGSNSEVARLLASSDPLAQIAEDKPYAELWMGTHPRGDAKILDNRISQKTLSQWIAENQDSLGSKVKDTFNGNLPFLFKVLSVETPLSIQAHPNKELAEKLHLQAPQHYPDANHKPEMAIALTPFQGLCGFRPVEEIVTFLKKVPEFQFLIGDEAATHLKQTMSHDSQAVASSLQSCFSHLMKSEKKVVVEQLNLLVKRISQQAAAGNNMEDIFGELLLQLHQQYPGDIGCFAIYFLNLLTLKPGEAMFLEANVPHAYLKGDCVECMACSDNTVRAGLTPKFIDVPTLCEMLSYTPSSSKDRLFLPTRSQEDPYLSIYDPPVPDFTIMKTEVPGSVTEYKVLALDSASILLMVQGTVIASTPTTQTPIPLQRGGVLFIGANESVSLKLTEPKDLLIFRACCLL
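assay system = human phosphomannose isomerase with PGI, G6PDH, diaphorase coupling enzymes | quantity = 15 ng/mL PMI | incubation = enzyme reaction with compound 20 min at room temperature | medium = HEPES pH 7.4 buffer with MgCl2 and Tween-20 | compound dosing = one concentration, 20 µM, in 1% DMSO | measured by = Diaphorase-driven resazurin-to-resorufin fluorescence, excitation 544, emission 590 nm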
TNAP inh no acc = inhibitors of human TNAP without phosphate acceptor; 0.26% of 200,000 active; inhibition, % at 20 µM; purified TNAP, CDP-star luminescence, 30 min; P05186;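 active means tissue-nonspecific alkaline phosphatase inhibition above about 50% at 20 µM in the single-dose screen, limit read from the data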;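 further: 0% = DMSO negative control and 100% = EDTA positive control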
TNAP inh hiacc = inhibitors of human TNAP at high phosphate acceptor concentration | purified TNAP, CDP-star luminescence, 1 M DEA | inhibition, % at 20 µM | 0.03% of 200,000 active | AID 1135;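 active means over 50% inhibition of tissue-nonspecific alkaline phosphatase at 20 µM in the single-dose screen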;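 further: plate controls were DMSO wells for no effect and EDTA-quenched wells as full inhibition for full effect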
TNAP act hi DEA = TNAP (human) activation, high acceptor; P05186; purified TNAP, CDP-star luminescence, 1 M DEA, 30 min; active compounds read high; 0 = EDTA background, 1 = DMSO-only activity; activation factor at 20 µM; 200,000 tested, under 10 active;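 active means activation factor at least 2 at 20 µM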
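Dosing: 20 µM single point. System: human TNAP. Amount: TNAP 1/800 final. Incubation: 30 min, room temperature. Read-out: TNAP activation factor scaled between EDTA and DMSO control wells. Signal: luminescence from CDP-star hydrolysis. Medium: 1 M DEA, pH 9.8, Mg2+, Zn2+. Control set: EDTA negative control, DMSO positive control.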
PMI act = phosphomannose isomerase (human) activation | P34949 | purified human PMI, coupled resazurin fluorescence, 20 min; active compounds read high; 1 = vehicle control, 0 substrate-free wells | activation factor at 20 µM | 0.005% of 190,000 active;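 active means activation factor of 2 or more at 20 µM, relative to plate controls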
* = called active by the depositor.

SMILES	PMI act hi M6P	TNAP inh no acc	TNAP inh hiacc	TNAP act hi DEA	PMI act
CC(=O)NC(Cc1ccc(C)cc1)C(=O)NC1CCN(c2ncccc2[N+](=O)[O-])CC1 (configuration not stated)	1	-4	4	1	0.9
CC(=O)/C(=N/Nc1cccc(C)c1)N1CCOCC1	2.2*	-8	-2	1	1.7
COc1ccc(/C=C(/NC(=O)c2cccc([N+](=O)[O-])c2)C(=O)O)cc1	2*	-18	-4	1	1.7
COc1cc(C2/C(=C(/O)c3ccccc3)C(=O)C(=O)N2c2ccccn2)ccc1O (configuration not stated)	0.8	1	2	1	1
O=C(COC(=O)Cc1ccccc1F)Nc1cccc(S(=O)(=O)NC2=NCCCCC2)c1	0.9	-16	-7	1.1	0.9
COc1ccc(-c2nc(SC(CC(=O)NCCO)c3cccs3)n[nH]2)cc1 (configuration not stated)	1	71*	-4	1	1.1
CCOC(=O)Cc1cc(=O)n2[nH]c(-c3ccc(Cl)cc3)cc2n1	1	10	-4	1	1
CCOc1ccc(-c2cc(C(=O)NN)[nH]n2)cc1	1	67*	2	1	0.9
Cc1cccc(C)c1N1CCN(C(=O)N2CCCCC2)CC1	2*	-9	-7	1.1	1.6
CCN/N=C(\Cc1nc2ccccc2[nH]1)c1ccccc1	0.9	-9	2	1	1
CC1CCCC2(C1)NC(=S)c1c(sc3c1CCCC3)N2 (configuration not stated)	0.6	-10	3	1	0.3
C/C(=N\NC(=O)c1ccccc1)c1cc2cc([N+](=O)[O-])ccc2oc1=O	1.1	19	58*	0.4	0.9
CC(C)Cc1nc(SCC(=O)Nc2ccc(S(N)(=O)=O)cc2)n[nH]1	1	37	0	1	1
COc1ccc(-c2nc(=S)c3ccc4ccccc4c3[nH]2)cc1	2.3*	-4	0	1	1.7
Cc1ccc(NC(=O)c2cc(S(=O)(=O)c3ccccc3)ccc2Cl)cc1	0.9	-9	-6	1.1	0.9
O=C(O)/C=C/C(=O)Nc1ccc(OC(F)F)cc1	1.1	-13	-5	1.1	1.2
CCc1n[nH]c2c1C(=O)CC(C)(C)C2	0.9	51*	2	1	0.9
CN(C)C(=O)c1cn(-c2ccccc2)nc1-c1cc2ccccc2o1	2.5*	-10	-4	1	1.6
CC(=O)Nc1cc(C)c(S(C)(=O)=O)c(C)c1	0.9	-9	-2	1	1
CC(C)CNC(=O)c1ccccc1NC(=O)CCSc1ccccc1	1	-16	-3	1	0.9
Cc1ccc(N=C2NC(=O)/C(=C/C=C/c3ccco3)S2)cc1	1.9	32	15	0.8	1.5
CCOC(=O)c1nc2cc3n(c(CC(C)C)c-2c1C)CC(C)=C3C	2.4*	-26	0	1	1.8
O=C1NC(=Nc2ccccc2)S/C1=C\C=C\c1ccco1	1	56*	9	0.9	1
COc1ccc(-c2[nH]ncc2CN2CCC(C(=O)N3CCOCC3)CC2)c(F)c1	1	68*	1	1	0.9
Cc1cc(C)nc(/N=C(\N)Nc2ccccc2-c2ccccc2)n1	1	-18	-8	1.1	1
SMILES	PMI act hi M6P	TNAP inh no acc	TNAP inh hiacc	TNAP act hi DEA	PMI act
Cc1cc([N+](=O)[O-])nn1CCCC(=O)NCc1ccc(F)cc1	1	-3	-3	1	1.1
CC(=O)c1sc2nc(-c3cccs3)ccc2c1N	2.1*	12	-10	1.1	1.7
COc1ccc(C(=O)NNc2ccccc2)cc1OC	2.2*	-10	4	1	1.4
Cc1ccc2[nH]c(=O)c(CN(CC3COCCO3)C(=O)Nc3ccccc3F)cc2c1 (configuration not stated)	1	-7	-6	1.1	1
CCS(=O)(=O)n1nc(-c2ccccc2)nc1SC	1	54*	-4	1	1
COc1ccc(N=Nc2nc3cc(Br)c(Br)cc3n2C)c(OC)c1	2.1*	22	15	0.8	1.6
Cc1ccc(S(=O)(=O)NNc2ccccc2)c(C)c1	2.7*	4	-1	1	1.7
CCCOc1ccc(/C=N/NC(=O)CSCc2ccc([N+](=O)[O-])cc2)cc1OCC	1	-19	-3	1	0.9
COc1ccc(-n2nnnc2SCC(=O)c2ccc(O)c(O)c2)cc1	0.7	76*	18	0.8	0.7
Cc1ccc(C)c(N2CCN(C(c3ccncc3)c3nnnn3Cc3ccccc3)CC2)c1 (configuration not stated)	2.2*	-14	-10	1.1	1
CC1=NN(c2ccc(S(=O)(=O)O)cc2C)C(=O)C1	2.4*	-4	0	1	1.6
CCOc1cc(/C=N/O)ccc1OS(=O)(=O)c1ccc(C)cc1	0.8	0	-1	1	0.8
O=C1c2ccccc2NC(c2cn[nH]c2-c2ccc(Cl)cc2)N1O (configuration not stated)	2.2*	-22	-4	1	1.7
Oc1ccc(C2=Nn3c(nnc3-c3ccco3)SC2)cc1O	0.4	91*	40	0.6	0.4
COCc1c(C(=O)N2CCN(c3ccc(C(F)(F)F)cn3)CC2)oc2ccccc12	0.9	-2	-5	1.1	0.8
COc1ccc(/C=C/C(=O)c2ccc(C)c([N+](=O)[O-])c2)cc1O	0.7	13	25	0.8	0.8
CN1CCN(C(=S)SCc2nc(N)nc(Nc3ccc(F)cc3)n2)CC1	0.9	-4	0	1	0.9
CC(C)OCCCN1CN(S(=O)(=O)c2ccc(Cl)cc2)c2nc3ccccc3nc21	2*	-3	-2	1	1.4
Cc1ccc(C(=O)NCc2ccco2)cc1S(=O)(=O)Nc1cccc(Cl)c1	1.1	-12	-10	1.1	1
CCOC(=O)Cc1csc(NC(=O)c2sc3nc4c(C)cc(C)cc4cc3c2N)n1	1.9	3	2	1	1.5
O=C(O)c1ccccc1C(=O)N1N=C2/C(=C/c3cccc([N+](=O)[O-])c3)CCCC2C1c1cccc([N+](=O)[O-])c1 (configuration not stated)	1	79*	3	1	1
O=C(NNc1cccc(Cl)n1)c1cccnc1Cl	1	-41	0	1	1.1
Fc1ccc(-c2n[nH]c(=S)c3ccccc23)cc1	2.4*	3	0	1	1.8
CCOC(=O)CCNCc1ccc(F)cc1	1.1	-12	-4	1	1.2
Cc1ccc(S(=O)(=O)NC(=O)NN2CCCCCC2)cc1	2*	-5	4	1	1.7
O=C(CSc1ncn[nH]1)Nc1nc(-c2ccccc2)ns1	1	76*	-3	1	0.9
O=C(O)c1cc(Cl)c2c(c1)[C@@H]1C=CC[C@@H]1[C@H](c1ccc(S(=O)(=O)N3CCOCC3)cc1)N2	1.7	-9	-1	1	1.4
COc1cccc(-c2nn[nH]n2)c1O	0.9	-3	-3	1	0.8
